The text below walks through data of publication PMC4553143 (Circulation research, 2015).

The target in experiment [1] is T1, granzyme B in lysates of CD8+ T cells (Mus musculus, UniProt P04187).
T1 sequence (P04187 21-247): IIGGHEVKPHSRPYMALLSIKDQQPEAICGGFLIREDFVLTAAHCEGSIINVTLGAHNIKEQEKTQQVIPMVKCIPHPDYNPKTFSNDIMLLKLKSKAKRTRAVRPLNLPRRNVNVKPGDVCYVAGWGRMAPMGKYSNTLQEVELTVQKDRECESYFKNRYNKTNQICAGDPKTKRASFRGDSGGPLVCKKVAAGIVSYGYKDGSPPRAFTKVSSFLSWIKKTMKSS
The experiment can be described thus: Probe activation by lysates of CD8+ T cells. The experiment is classed as biochemical.

Experiment [2] has as its system granzyme B activity. Put plainly: Ex vivo FRI in cardiac myosin-induced experimental autoimmune myocarditis. Set-up: species or system mouse. The note with it: 24 hours post probe injection, 21 days after immunization. A digest of the protocol:
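Balb/cByJ mice were immunized with a murine α-myosin H chain-derived peptide (n = 16); controls received PBS instead (n = 4). Granzyme B-sensitive probe given i.v. on day 20. One day later, excised hearts and sections were imaged by microscopic ex vivo FRI in the 680 nm channel. Exposure: 1 min for tissue, 30 min for heart sections.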

Experiment [3] concerns granzyme B activity. The format is in vivo, mouse. In short, it runs like this: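 Male CMy-Tg and C57BL/6 WT mice (10–12 weeks) received OT-1 CD8+ T cells i.p. in PBS (2.0, 3.5 or 5.0 × 10^6). Dexamethasone 0.75 mg/kg or PBS i.p. daily, days 1–4. Day 4: probe i.v. (50 μL, 1 μmol/L in PBS) or ProSense 680 (2 nmol/150 μL). After 24 h: FMT-CT under anaesthesia; ex vivo FRI, 680 nm channel.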

In experiment [4] the test system is chymotrypsin. The experiment can be described thus: Enzymatic assay of nanoprobe activation. The settings on record: chymotrypsin 0.01 mg/mL, 82-fold excess activity; n = 3. The format is biochemical.
In experiment [5] the test system is CMy-Tg mice. The experiment can be described thus: Heart and serum markers and histology in CD8+ T cell-mediated myocarditis. The format is in vivo, mouse. The settings on record: CMy-Tg mice 5 days post transfer of 3.5 × 10^6 OT-1 CD8+ T cells. A digest of the protocol:
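CMy-Tg (n = 12) and WT (n = 4) mice received 3.5 × 10^6 OT-1 CD8+ T cells. PBS vehicle or dexamethasone (0.75 mg/kg) i.p. on days 1–4. Hearts and serum collected at day 5. Heart granzyme B and cleaved caspase-3 measured by Western blot, normalized to GAPDH. Serum granzyme B, interferon-γ and cardiac troponin-I assayed. P values versus vehicle of each strain.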

The test system of experiment [6] is OT-1 CD8+ T cells / CMy-Tg cardiomyocytes. The experiment can be described thus: Granzyme B expression in OT-1 CD8+ T cells and co-cultures in vitro. The format is cell-based, mouse.
In experiment [7] the test system is CMy-Tg mice. Put plainly: Survival study in CD8+ T cell-mediated myocarditis. The experiment is classed as in vivo, mouse. The settings on record: 0.75 mg/kg i.p. for 4 days; 2.0 × 10^6 OT-1 cells; n = 8. A digest of the protocol: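 Male CMy-Tg and WT C57BL/6 mice (10–12 weeks) received 2.0, 3.5 or 5.0 × 10^6 OT-1 CD8+ T cells i.p. in PBS. Dexamethasone 0.75 mg/kg/day, freshly dissolved in sterile PBS, given i.p. in 100 μL on days 1–4 after cell transfer; controls received PBS. Survival followed for 28 days; Kaplan–Meier analysis, n = 8 per group.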

Consider “GIEFDSGGC [granzyme B-sensitive nanoprobe]”, for which the “fluorescent signal from the probe incubated with lysates” value in experiment [1] (lysates of Balb/c WT CD8+ T cells stimulated with anti-CD-3, 48 hours) is given as “increased above baseline after 48 hours”; in experiment [1] (lysates of granzyme B-deficient CD8+ T cells), “did not demonstrate a comparable increase”. Besides, the “signals from the probe in heart tissues and sections, EAM Balb/cByJ vs WT mice” value in experiment [2] is reported as “higher signals”. Besides, the “signal compared with ProSense 680” value in experiment [3] (CD8+ T cell-mediated myocardial injury model) was “substantially higher signal”. The “probe activation on incubation with chymotrypsin” value in experiment [4] was “activation comparable in intensity to Granzyme B”.

Turning to `C[C@@H]1C[C@H]2[C@@H]3CCC4=CC(=O)C=C[C@]4(C)[C@@]3(F)[C@@H](O)C[C@]2(C)[C@@]1(O)C(=O)CO` [dexamethasone], the “serum concentrations of granzyme B, interferon-γ, and cardiac troponin-I” value in experiment [5] is “limited these increases”. Besides, the “protein levels of granzyme B and active caspase-3 in hearts” value in experiment [5] (Western blot) is “reduced these concentrations”. The “granzyme B protein concentrations in OT-1 CD8+ T cells and their culture medium” value in experiment [6] (48 hours of anti-CD3 stimulation) was “did not mute this rise”. Moreover, the “probe signals colocalized with granzyme B activity” value in experiment [6] (CMy-Tg cardiomyocytes co-cultured with OT-1 CD8+ T cells, confocal microscopy) is “decreased the probe signals”. For the same molecule, the “survival of CMy-Tg mice” value in experiment [7] is listed as “survived for 28 days”. Further, in experiment [3] (dexamethasone administration in vivo, vehicle 504±263, P=0.002), the “granzyme B activity, fluorescence intensities in hearts” value is listed as 194±77 fluorescence intensities.
